# According to ChEMBL document CHEMBL5137045, “Discovery of 2-(furan-2-ylmethylene)hydrazine-1-carbothioamide derivatives as novel inhibitors of SARS-CoV-2 main protease” (Eur J Med Chem, 2022):
# The source made the active and inactive calls. The rule behind the calls is not given here.
# Tests used:
# [1] = biological target: T1, Replicase polyprotein 1ab (Severe acute respiratory syndrome coronavirus 2, UniProt P0DTD1); assay: Inhibition of SARS CoV-2 main protease using DABCYL-KTSAVLQSGFRKM-E(EDANS)-NH2 as substrate preincubated for 30 mins followed by substrate addition and measured after 20 mins
# [2] = biological target: Replicase polyprotein 1ab (Severe acute respiratory syndrome coronavirus 2) (UniProt P0DTD1); assay: Inhibition of SARS CoV-2 main protease at 50 uM using DABCYL-KTSAVLQSGFRKM-E(EDANS)-NH2 as substrate preincubated for 30 mins followed by substrate addition and measured after 20 mins relative to control; conditions: time 50.0 min
# How it was run: (§1)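 FRET protease assay in 40 mM PBS, 100 mM NaCl, 1 mM EDTA, 0.1% Triton, pH 7.3. M^pro (0.5 μM) was preincubated with inhibitor 30 min at room temperature, then 20 μM substrate was added. Cleavage fluorescence (ex 360/em 460 nm) was read for 20 min. This covers preliminary screening and IC50; IC50 from Hill1 fit.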
# [3] = biological target: Replicase polyprotein 1ab (Severe acute respiratory syndrome coronavirus 2) (UniProt P0DTD1); assay: Non-competitive inhibition of SARS CoV-2 main protease using DABCYL-KTSAVLQSGFRKM-E(EDANS)-NH2 as substrate at varying concentrations preincubated for 3 hrs followed by substrate addition by Lineweaver-burk plot analysis
# How it was run: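 Kinetics: 0.5 μM M^pro was preincubated 3 h with DMSO or inhibitor, then varying fluorogenic substrate concentrations started the reaction. Three replicates, curve-fitted.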
# [4] = biological target: Replicase polyprotein 1ab (Severe acute respiratory syndrome coronavirus 2) (UniProt P0DTD1); assay: Reversible inhibition of SARS CoV-2 main protease at 100 uM incubated for 180 mins by ultrafiltration assay
# How it was run: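 Reversibility: 10 μM M^pro was incubated with 100 μM inhibitor for 180 min and split into four portions, each ultrafiltered a different number of times. Each round added an equal volume of assay buffer, 5 min, 4 °C, 12,000 rpm. Retained protease was diluted to 0.5 μM and assayed for activity; three replicates averaged.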
# [5] = biological target: T1, Replicase polyprotein 1ab; assay: Inhibition of SARS CoV-2 main protease using DABCYL-KTSAVLQSGFRKM-E(EDANS)-NH2 as substrate preincubated for 5 mins followed by substrate addition
# How it was run: (§2)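 Time-dependence: M^pro was preincubated with various inhibitor concentrations for different times at room temperature before fluorogenic substrate addition. Activity was read as in the standard FRET assay.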
# [6] = test system: Vero; assay: (§3) Cytotoxicity against African green monkey Vero cells assessed as reduction in cell viability measured after 48 hrs by MTT assay; assay type: toxicity, cell-based; conditions: chlorocebus sabaeus, vero, 48 h
# How it was run: (§4)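 MTT viability assay. Vero cells were kept in MEM and MDCK cells in DMEM, each with 10% FBS and 100 U/mL penicillin/streptomycin, humidified, 5% CO2. Cells were seeded, incubated 18 h, then given compound; vehicle served as blank.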
# [7] = biological target: Replicase polyprotein 1ab (Severe acute respiratory syndrome coronavirus 2) (UniProt P0DTD1); assay: Covalent binding affinity to SARS CoV-2 main protease at 15 uM incubated for 3 hrs by Quadrupole-TOF LC-MS/MS analysis
# How it was run: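 Protease (2 μM) was co-incubated with 15 μM inhibitor on ice for 3 h. The complex was run on Q-TOF LC-MS/MS, and raw mass signal was deconvoluted to give total protein mass.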
# [8] = biological target: T1, Replicase polyprotein 1ab; assay: Inhibition of SARS CoV-2 main protease using DABCYL-KTSAVLQSGFRKM-E(EDANS)-NH2 as substrate preincubated for 30 mins followed by substrate addition; how it was run: as §1
# [9] = test system: MDCK; assay: Cytotoxicity against MDCK cells assessed as reduction in cell viability incubated for 48 hrs by MTT assay; assay type: toxicity, cell-based, Canis lupus familiaris; conditions: dog; how it was run: as §4
# [10] = biological target: Procathepsin L (Homo sapiens, UniProt P07711); assay: Inhibition of human Cathepsin L using Ac-FR-AFC as fluorescent substrate preincubated for 15 mins followed by substrate addition and measured after 30 mins by fluorescent microplate reader analysis
# Chain of Procathepsin L (P07711 whole entry): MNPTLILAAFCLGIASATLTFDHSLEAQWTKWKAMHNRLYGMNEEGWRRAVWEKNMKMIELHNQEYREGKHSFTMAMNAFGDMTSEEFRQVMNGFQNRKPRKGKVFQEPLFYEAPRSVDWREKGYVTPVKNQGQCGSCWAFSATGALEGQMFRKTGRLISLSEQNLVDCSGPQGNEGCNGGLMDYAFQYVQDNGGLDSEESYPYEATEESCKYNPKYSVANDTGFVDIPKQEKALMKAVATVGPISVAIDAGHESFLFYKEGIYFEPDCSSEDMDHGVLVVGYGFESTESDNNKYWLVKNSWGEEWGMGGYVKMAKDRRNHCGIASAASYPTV
# [11] = biological target: T1, Replicase polyprotein 1ab; assay: Inhibition of SARS CoV-2 main protease using DABCYL-KTSAVLQSGFRKM-E(EDANS)-NH2 as substrate preincubated for 180 mins followed by substrate addition; how it was run: as §2
# [12] = biological target: T1, Replicase polyprotein 1ab; assay: Binding affinity to SARS-CoV-2 main protease assessed as dissociation constant by SPR analysis
# How it was run: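 SPR with M^pro immobilised and an empty first flow channel as reference. Compounds were injected for 60 s at 0.2–100 μM for binding (50 μM for screening). Dissociation was followed for 100–200 s at 30 μL/min. […] K_D came from a 1:1 kinetic binding fit.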
# [13] = as §3; assay type: toxicity, cell-based; conditions: chlorocebus sabaeus, Vero cells; how it was run: as §4
SMILES,IC50 [1] [µM],inhibition [2] [%],also measured
NC(=S)N/N=C/c1ccc(-c2cccc(C(=O)O)c2Cl)o1,40.6,84.4,–
NC(=S)N/N=C/c1ccc(-c2ccc(Cl)c(C(=O)O)c2)o1,25.4,93.6,–
NC(=S)N/N=C/c1ccc(-c2ccc(C(=O)O)c(O)c2)o1,1.57,102,inhibition [3]: Active; inhibition [4]: Active; IC50 [5]: 42.8 µM; CC50 [6]: > 100 µM; Activity [7]: Active; IC50 [8]: 6.18 µM; CC50 [9]: > 100 µM; IC50 [10]: 16.3 µM; IC50 [11]: 0.85 µM
Nc1nonc1-c1nc2ccccc2n1CC(=O)N/N=C/c1ccc(-c2cccc(C(=O)O)c2)o1,21.3,65,Kd [12]: 27.7 µM
NC(=S)N/N=C/c1ccc(-c2ccc(C(=O)O)cc2)o1,17.5,89.4,–
N#Cc1cc(-c2ccc(/C=N/NC(N)=S)o2)ccc1O,4.14,107,–
Cc1cc(C(=O)O)ccc1-c1ccc(/C=N/NC(N)=S)o1,4.69,98.5,–
Cc1c(NC(=S)N/N=C/c2ccc(-c3ccc([N+](=O)[O-])cc3)o2)c(=O)n(-c2ccccc2)n1C,10.8,95,–
NC(=S)N/N=C/c1ccc(-c2ccc3cccnc3c2)o1,10.4,92.3,–
NC(=S)N/N=C/c1ccc(-c2ccc([N+](=O)[O-])cc2)o1,9.69,81.1,–
NC(=S)N/N=C/c1ccc(-c2ccc(O)c(C(=O)O)c2)o1,9.09,115,–
NC(=O)c1ccc(-c2ccc(/C=N/NC(N)=S)o2)cc1,4,94.2,–
NC(=S)N/N=C/c1ccc(-c2ccccc2)o1,4.05,100,–
NC(=S)N/N=C/c1ccc(-c2ccncc2)o1,7.09,95.4,–
Cc1cc([N+](=O)[O-])c(-c2ccc(/C=N/NC(=O)c3nonc3N)o2)cc1Cl,25,70.9,–
NC(=S)N/N=C/c1cc(-c2ccc(C(=O)O)cc2)co1,24.6,90.9,–
NC(=S)N/N=C/c1ccc(-c2ccc(F)nc2)o1,8.76,97.4,–
CCOC(=O)c1ccc(-c2ccc(/C=N/NC(=O)Cn3c4ccccc4c(=O)c4ccccc43)o2)cc1,–,< 20,–
O=C(N/N=C/c1ccc([N+](=O)[O-])o1)c1ccc(O)cc1O,–,< 20,–
C=CCNC(=S)N/N=C/c1ccc(-c2ccc([N+](=O)[O-])cc2)o1,–,51.4,–
NC(=S)N/N=C/c1ccc(Cc2ccccc2)o1,1.55,100,CC50 at 48 h [13]: 100 µM; CC50 [9]: > 100 µM; IC50 [10]: 8.09 µM
O=C(O)c1cc(-c2ccc(/C=N/Nc3nc4nonc4nc3Nc3ccc(Br)cc3)o2)ccc1O,–,45.9,–
NC(=S)N/N=C/c1ccc(-c2cccc(C(=O)O)c2)o1,10.9,85.1,–
Cc1c(-c2ccc(/C=N/NC(=O)Cn3c(-c4nonc4N)nc4ccccc43)o2)ccc([N+](=O)[O-])c1C,–,< 20,–
NC(=S)N/N=C/c1ccc(-c2ccc(C(=O)O)c(Cl)c2)o1,32.5,89,–
Cc1cc(-c2ccc(/C=N/NC(=O)Cn3nnnc3N)o2)c([N+](=O)[O-])cc1C,17.5,86,–
Cc1c(NC(=S)NC(=O)c2cncc(Br)c2)c(=O)n(-c2ccccc2)n1C,–,< 20,–

SMILES,IC50 [1] [µM],inhibition [2] [%],also measured
O=C(O)c1cccc(-c2ccc(/C=N/NC(=S)Nc3ccc(Cl)cc3)o2)c1,–,43.8,–
CCNC(S)=Nc1c(C)n(C)n(-c2ccccc2)c1=O,–,< 20,–
O=C(O)c1cc(-c2ccc(/C=C3\NC(=O)N(Cc4ccccc4F)C3=O)o2)ccc1Cl,–,53.4,–
Cc1ccc(-c2ccc(/C=N/NC(=O)Cn3c4ccccc4c(=O)c4ccccc43)o2)cc1[N+](=O)[O-],–,55.4,–
Cc1cccc(C(=O)NC(=S)Nc2c(C)n(C)n(-c3ccccc3)c2=O)c1,–,< 20,–
COc1ccc(-c2ccc(/C=N/NC(N)=S)o2)cc1OC,5.81,102,–
NC(=S)N/N=C/c1ccc(-c2cnc3ccccc3c2)o1,10.3,88.9,–
NC(=S)N/N=C/c1ccc(-c2cc(C(=O)O)ccc2Cl)o1,10,97.2,–
NC(=S)N/N=C/c1ccc(-c2ccc(S(N)(=O)=O)cc2)o1,5.39,98.5,–
O=C(Cn1c2ccccc2c(=O)c2ccccc21)N/N=C/c1ccc(-c2ccc([N+](=O)[O-])cc2Cl)o1,–,24.1,–
NC(=S)N/N=C/c1cccc(-c2ccc(C(=O)O)cc2)c1,5.44,99.2,–
NC(=S)N/N=C/c1ccc(-c2ccc(C(=O)O)cc2)s1,5.78,95.1,–
Cc1c(NC(=S)NC(=O)CC(C)C)c(=O)n(-c2ccccc2)n1C,–,< 20,–
C=C(C)CNC(=S)Nc1c(C)n(C)n(-c2ccccc2)c1=O,–,< 20,–
CNC(=S)N/N=C/c1ccc(-c2ccc(C(=O)O)cc2)o1,–,39.5,–
Cc1c(NC(=S)NC(=O)c2ccncc2)c(=O)n(-c2ccccc2)n1C,–,< 20,–
Cc1c(NC(=S)NCCCN(C)C)c(=O)n(-c2ccccc2)n1C,–,< 20,–
NC(=S)N/N=C/c1ccc(-c2ccc(C(=O)O)cc2F)o1,8.14,101,–
Nc1nonc1-c1cc2ccccc2n1CC(=O)N/N=C/c1ccc(-c2cccc(C(=O)O)c2)o1,–,< 20,–
O=C(O)c1cccc(-c2ccc(/C=N/NC(=S)Nc3cccc(C(F)(F)F)c3)o2)c1,–,43,–
N#C/C(=C\c1ccc(-c2cccc(C(=O)O)c2)o1)c1nc2ccccc2[nH]1,–,< 20,–
Cc1c(NC(=S)NC(=O)c2cccc(Br)c2)c(=O)n(-c2ccccc2)n1C,–,< 20,–
NC(=S)N/N=C/c1ccc(-c2cccc([N+](=O)[O-])c2)o1,8.08,81.6,–
Nc1nonc1-c1nc2ccccc2n1CC(=O)N/N=C/c1ccc(-c2ccccc2C(=O)O)o1,–,41.7,–
COc1cc([N+](=O)[O-])ccc1-c1ccc(/C=N/NC(=O)Cn2c3ccccc3c(=O)c3ccccc32)o1,–,26,–
CC1=NN(c2cccc(C(=O)O)c2)C(=O)/C1=C\c1ccc(-c2cccc(C(=O)O)c2)o1,–,28.5,–
